Consider 15 molecules from paper PMC9474599 (Immunity, 2022).

“Also recorded” adds a separate entry of the source. *1 amine or outer side, *2 acyl side, *3 side chain or, on linkers, in order; H or OH if unused. Where a SMILES comes first, the peptide text is derived from it. Bridges are numbered along the chain shown (N, C = ends). Where no end group is shown, it is not given here. [ ]: non-standard residue; d: D form. The star is where a group is joined. X1 = CC(=O)NC(C(=O)OC(C(C)C)C(N[*:1])C(=O)[*:2])C(O)C(C)C; Biotin = O=C1N[C@H]2[C@H](CS[C@H]2CCCCC(=O)*)N1; PhLac = O=C(O)[CH](O)Cc1ccccc1; NMeT = CN[CH](C(=O)O)[CH](C)O; NMeA = CN[CH](C)C(=O)O; NMeDha = C=C(NC)C(=O)O

One assay concerns the target T1, Mrgpra2b (Mus musculus, UniProt Q91WW4).
T1 sequence (Q91WW4 1-305): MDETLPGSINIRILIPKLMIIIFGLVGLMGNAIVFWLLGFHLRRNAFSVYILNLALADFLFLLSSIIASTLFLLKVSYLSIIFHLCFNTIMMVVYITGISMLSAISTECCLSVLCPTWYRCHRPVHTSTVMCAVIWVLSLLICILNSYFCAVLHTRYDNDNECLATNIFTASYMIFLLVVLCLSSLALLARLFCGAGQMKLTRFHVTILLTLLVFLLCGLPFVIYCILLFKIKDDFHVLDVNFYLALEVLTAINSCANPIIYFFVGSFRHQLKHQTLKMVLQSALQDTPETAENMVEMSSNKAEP
The experiment in a line: FLIPR intracellular Ca2+ mobilization, HEK cells expressing Mrgpra2b. It counts as cell-based. The conditions noted are these: for Mrgpra2 receptor activation: FLIPR Ca2+ mobilization, Figure S1E (negative peptides), Figure 1E. (In general: Calcium assays in cells follow changes in intracellular calcium, usually with a dye or a luminescent sensor.)

For assay [1], the system named is bone marrow neutrophils. As to the kind of experiment: Western blot of IL-1β release from neutrophils. It counts as cell-based, mouse. The note with it: for Inhibition of hBD3-mediated IL-1β release: WT neutrophils, inhibitor 10μM added together with LTA, n=3. On the technique in general: A western blot detects proteins with antibodies after separation by electrophoresis.

In assay [2] the test system is neutrophils. As to the kind of experiment: Neutrophil elastase release. It is filed as cell-based. The conditions noted are these: Mrgpra2 dKO mouse neutrophils; hBD3 0-10 μM or 10 μM mBD14, one hour; n=5. The essentials:
(§1)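 Bone marrow neutrophils were MACS-purified from 8-10-week-old C57BL/6J-background mice of both sexes, with >90% purity by flow cytometry. 2×10^5 cells in RPMI were incubated 1 h with 0, 1, 5 or 10 μM hBD3 or 10 μM mBD14, both dissolved in RPMI. Elastase and MPO in the supernatant were quantified by DuoSet sandwich ELISA.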

Assay [3] relates to neutrophils. As to the kind of experiment: Neutrophil myeloperoxidase. The conditions noted are these: Mrgpra2 dKO mouse neutrophils; hBD3 0-10 μM or 10 μM mBD14, one hour; n=5. It counts as cell-based. The essentials: as §1
Assay [4] deals with bone marrow neutrophils. The experiment in a line: IL-1β and Cxcl2 release from neutrophils. It counts as cell-based, mouse. In outline:
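MACS-purified bone marrow neutrophils were primed with 1 μg/mL S. aureus lipoteichoic acid for 2 h. hBD3 or mBD14 was then added at 10 μM final. After a further 2 h, supernatants were collected and cells lysed in RIPA buffer. IL-1β and Cxcl2 were measured in both fractions by DuoSet ELISA. 5 mM ATP served as positive control.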

The subject of assay [5] is bone marrow neutrophils. As to the kind of experiment: Proteome profiler array of neutrophil cytokines and chemokines. It is filed as cell-based, mouse. The note with it: S. aureus LTA 1 μg/mL alone (signal 1), vs control.
Assay [6] concerns the target T2, Mrgpra2b-GFP (Mus musculus, UniProt Q91WW4).
T2 sequence (Q91WW4 1-305): T1 sequence (Q91WW4 1-305)
The experiment in a line: co-IP of biotin-hBD3 with Mrgpra2b-GFP. It counts as binding. The note with it: 10μM biotin-hBD3, 4°C overnight, anti-GFP beads, anti-biotin western blot.

The target of the next assay is MRGPRX3-FLAG (human) (UniProt Q96LB0).
Assay [7] has as its target T3, Mrgpra2b-GFP (mouse, UniProt Q91WW4 1-305).
T3 sequence (looked up): T1 sequence (Q91WW4 1-305)
As to the kind of experiment: flow cytometry on cells. On the technique in general: In flow cytometry, cells or beads pass a laser one at a time.

In the next assay the test system is S. aureus. As to the kind of experiment: Intradermal S. aureus skin infection, bacterial bioluminescence. It counts as in vivo, Staphylococcus aureus USA300 LAC::lux in mouse. The note with it: 100ng each, co-injected with S. aureus; bioluminescence 24 hours post-infection; n=8-36.
Setting [8] is: ELISA, LTA 1 μg/mL 2 hours, then 10 μM hBD3 or mBD14 for 2 hours, n=5.

Sequence of MRGPRX3-FLAG (human) (Q96LB0 whole entry): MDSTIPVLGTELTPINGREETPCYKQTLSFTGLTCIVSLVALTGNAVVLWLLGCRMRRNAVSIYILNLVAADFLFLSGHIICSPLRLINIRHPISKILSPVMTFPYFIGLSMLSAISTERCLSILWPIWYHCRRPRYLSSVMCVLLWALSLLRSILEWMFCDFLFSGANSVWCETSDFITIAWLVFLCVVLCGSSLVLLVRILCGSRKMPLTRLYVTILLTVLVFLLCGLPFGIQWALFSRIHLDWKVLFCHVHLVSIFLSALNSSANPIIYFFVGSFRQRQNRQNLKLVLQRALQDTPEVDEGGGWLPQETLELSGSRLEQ

What is called EC50 is the concentration that produces a half-maximal response. Regarding “KKINNPVSCLRKGGRCWNRCIGNTRQIGSCGVPFLKCCKRK (disulfide 9-37, 16-30, 20-38) [mBD3]”, on Mrgpra2b, the EC50 was 42.8 µM.

On to “hBD1: Human peptide hBD1 (DHYNCVSSGGQCLYSACPIFTKIQGTCYRGKAKCCK; UniProt P60022 33-68, looked up)”, for which the Mrgpra2 receptor activation result with Mrgpra2b was “did not trigger receptor activation”.

`CC(C)[C@H](NC(=O)c1ccc2ccccc2n1)C(=O)N[C@@H](CC(=O)O)C(=O)COc1c(F)cccc1F` [Q-VD-OPh]: in the assay with bone marrow neutrophils [1], the “Inhibition of hBD3-mediated IL-1β release” value is listed as “inhibited; also recorded: effectively reduced IL-1β release from WT neutrophils in response to hBD3”.

Take “mBD2: mouse peptide, printed as 'mBD1, 2, 4' (AVGSLKSIGYEAELDHCHTNGGYCVRAICPPSARRPGSCFPEKNPCCKYMK; UniProt P82020 21-71, looked up)”: the Mrgpra2 receptor activation result with Mrgpra2b is “did not trigger receptor activation”.

Regarding `C=C1C(=O)NC(C)C(=O)N(C)C(C)C(=O)NC(C(OC(=O)C(NC(C)=O)C(O)C(C)C)C(C)C)C(=O)N(C)C(C(C)OC)C(=O)OC(C)C(NC(C)=O)C(=O)OC(Cc2ccccc2)C(=O)N1C` (stereo not shown) [YM-254890] (Ac-T[PhLac][NMeDha]A[NMeA][X1][NMeT](Me); ester 1-C; configuration not given here), in the assay with bone marrow neutrophils [1], the “Inhibition of hBD3-mediated IL-1β release” value was “inhibited”.

With “hBD4: Human peptide, printed as 'hBD1, 2 and 4' (EFELDRICGYGTARCRKKCRSQEYRIGRCPNTYACCLRKWDESLLNRTKP; UniProt Q8WTQ1 23-72, looked up)”, in the assay with Mrgpra2b, the Mrgpra2 receptor activation result is listed as “did not trigger receptor activation”.

“FLPKTLRKFFCRIRGGRCAVLNCLGKEEQIGRCSNSGRKCCRKKK (disulfide 11-40, 18-33, 23-41) [mBD14]”: at Mrgpra2b, a half-maximal effect (EC50) was put at 18.7 µM and the Mrgpra2 receptor activation result was “evoked robust receptor activation”. Further, the “Elastase release, Mrgpra2 dKO neutrophils” value in the assay on neutrophils [2] was “did not respond to hBD3 or mBD14 stimuli”. In addition, the “MPO release, Mrgpra2 dKO neutrophils” value in the assay with neutrophils [3] is given as “did not respond to hBD3 or mBD14 stimuli”. Besides, the “Synthesis of IL-1β or Cxcl2, defensin alone” value in the assay on bone marrow neutrophils [4] (ELISA, total = secreted + intracellular, defensin alone, no LTA, n=5) is “did not induce the synthesis of IL-1β or Cxcl2”. In the assay on bone marrow neutrophils [4] (setting [8]), the “Cxcl2 release, LTA-primed Mrgpra2 dKO neutrophils” value is reported as “did not respond to hBD3 or mBD14”; the “Cxcl2 release, LTA-primed WT neutrophils” value is “released IL-1β and Cxcl2 in response to hBD3 or mBD14 stimuli; also recorded: significant increase in the amount of IL-1β and Cxcl2”; the “IL-1β release, LTA-primed Mrgpra2 dKO neutrophils” value is “did not respond to hBD3 or mBD14”; the “IL-1β release, LTA-primed WT neutrophils” value is “released IL-1β and Cxcl2 in response to hBD3 or mBD14 stimuli; also recorded: significant increase in the amount of IL-1β”.

In the case of lipoteichoic acid [LTA], the “Release of IL-1ra, Ccl3, Ccl4, Cxcl2 and TNFα by LTA alone” value with bone marrow neutrophils [5] is “triggered the release of more IL-1ra, Ccl3, Ccl4, Cxcl2 and TNFα compared to the control”. For the same molecule, the “IL-1β production and release by LTA alone” value in the assay with bone marrow neutrophils [4] (S. aureus LTA 1 μg/mL alone (signal 1), Figure 7A, D) is “induced the production of IL-1β, but the cytokine was not released from the cells”. Moreover, the “Priming effect of LTA, WT versus Mrgpra2 dKO neutrophils” value in the assay with bone marrow neutrophils [4] (S. aureus LTA 1 μg/mL, Figure 7A, C, D) was “did not differ between WT or Mrgpra2 dKO neutrophils”. The “Production of pro-IL-1β by LTA” value with bone marrow neutrophils [1] (S. aureus LTA 1 μg/mL, WT and Mrgpra2 dKO neutrophils) was “induced the production of pro-IL-1β in both WT and Mrgpra2 dKO neutrophils”.

As to “hBD2: Human peptide, printed as 'hBD1, 2 and 4' (GIGDPVTCLKSGAICHPVFCPRRYKQIGTCGLPGTKCCKKP; UniProt O15263 24-64, looked up)”, the Mrgpra2 receptor activation result with Mrgpra2b is “did not trigger receptor activation”.

With “Biotin-GIINTLQKYYCRVRGGRCAVLSCLPKEEQIGKCSTRGRKCCRRKK (disulfide 11-40, 18-33, 23-41) [biotin-hBD3]”, the “Co-precipitation with Mrgpra2b-GFP” value at Mrgpra2b-GFP [6] is on record as “co-precipitated only with Mrgpra2b-GFP; also recorded: could be co-precipitated”.

For “mBD1: mouse peptide mBD1 (DQYKCLQHGGFCLRSSCPSNTKLQGTCKPDKPNCCKS; UniProt P56386 33-69, looked up)”, the Mrgpra2 receptor activation entry in the assay with Mrgpra2b was “did not trigger receptor activation”.

B1: Human beta-defensin 3 (peptide)
peptide: GIINTLQKYYCRVRGGRCAVLSCLPKEEQIGKCSTRGRKCCRRKK
modifications: ends and bridges not checked; cysteine pairing not given here
For the molecule B1, the EC50 of FLIPR intracellular calcium mobilization in HEK cells expressing MRGPRX3 with MRGPRX3-FLAG (human) is 10.8 µM.

B2: N-terminal biotinylated human beta-defensin 3 (peptide, UniProt P81534 23-67, looked up)
peptide: Biotin-GIINTLQKYYCRVRGGRCAVLSCLPKEEQIGKCSTRGRKCCRRKK
modifications: ends and bridges not checked
As usually defined, the Kd is the equilibrium constant for the complex coming apart. Lower therefore signals higher affinity. As to B2, the Kd with Mrgpra2b-GFP [7] came to 15.9 µM.

B3: IL-1β: Recombinant IL-1β, R&D systems 401-ML (protein, UniProt P10749 118-269, looked up)
Interleukin-1 beta: VPIRQLHYRLRDEQQKSLVLSDPYELKALHLNGQNINQQVIFSMSFVQGEPSNDKIPVALGLKGKNLYLSCVMKDGTPTLQLESVDPKQYPKKKMEKRFVFNKIEVKSKVEFESAEFPNWYISTSQAEHKPVFLGNNSGQDIIDFTMESVSS
In the case of B3, in the assay on S. aureus, the “Bacterial load / anti-S. aureus rescue, Def cKO mice” value was “rescued the anti-S. aureus defect of Mrgpra2 dKO and Def cKO mice; also recorded: significantly reduced the bacterial load”; the “Bacterial load / anti-S. aureus rescue, Mrgpra2 dKO mice” value is “rescued the anti-S. aureus defect of Mrgpra2 dKO and Def cKO mice; also recorded: significantly reduced the bacterial load”.

B4: Cxcl2: recombinant mouse Cxcl2, R&D (protein, UniProt P10889 28-100, looked up)
C-X-C motif chemokine 2: AVVASELRCQCLKTLPRVDFKNIQSLSVTPPGPHCAQTEVIATLKGGQKVCLDPEAPLVQKIIQKILNKGKAN
Regarding B4, in the assay on S. aureus, the “Bacterial load / anti-S. aureus rescue, Def cKO mice” value is listed as “did not rescue Mrgpra2 or Def KO phenotypes; also recorded: did not alter the mutant phenotypes” and the “Bacterial load / anti-S. aureus rescue, Mrgpra2 dKO mice” value is given as “did not rescue Mrgpra2 or Def KO phenotypes; also recorded: did not alter the mutant phenotypes”.
